Laboratory results reported in PMC6953265 (Molecular imaging and biology, 2019).
“And” between values parts separate entries of the source, which are not always exact repeats. Identical values can stand only once. Like-named read-outs stand apart in the source and are kept apart here.

Assays:
TSPO [1] = target: T1, TSPO (Rattus norvegicus, UniProt P16257); settings: earlier study; cited from earlier work
TSPO [2] = target: T1, TSPO; type: binding; settings: C6 glioma cell lysate; for IC50: read-out: TSPO binding affinity (IC50), competition with [^3H]PK 11195 (0.6 nM), 2 h at 25 °C
Procedure, shortened: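 C6 cells PBS-washed, then freeze-thawed three times in lysis buffer (5.0 mM HEPES, mannitol, sucrose, benzamidine, MgCl2, pH 7.4); lysate 0.5 mg/ml. Lysate incubated with [3H]PK 11195 (final 0.6 nM) and test compound (10−5 to 10−14 M), 2 h, 25 °C. Rapid filtration onto polyethylenimine-presoaked filters, scintillation counting. IC50 fitted in triplicate; fold values are IC50 ratios.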

TSPO [3] = target: T1, TSPO; settings: mean ± SEM, n = 5, cited from earlier work
TSPO [4] = target: T1, TSPO; experiment: Compartmental modeling of dynamic PET data; type: in vivo; settings: for VT ratio between tumor and normal brain: from VT values of Table 1; for K1/k2 / VT / k3/k4 (BPND): mean ± SEM, n = 7
C6 glioma = experiment: In vivo uptake of [^18F]VUIIS1018A, 60-min dynamic PET in C6 glioma-bearing rats; set-up: species or system rat
Procedure, shortened: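 Male Wistar rats, 1.0 × 10^5 C6 glioma cells implanted stereotactically in right hemisphere 2 weeks before imaging; tumours confirmed by T2-weighted MRI at 4.7T. Venous and arterial catheters placed. 18F-labelled tracer 1.1 ± 0.3 mCi given via jugular catheter in microPET; 60-min listmode dynamic scan (32 frames), CT attenuation correction, 2D OSEM reconstruction. Tumour and contralateral brain VOIs gave time-activity curves.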

TSPO [5] = target: T1, TSPO; type: in vivo; settings: blocking with [^19F]VUIIS1018A 10 mg/kg 5 min before tracer
Procedure, shortened: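 C6 glioma-bearing male Wistar rats, catheterised venous and arterial. Unlabelled (19F) analogue of tracer, 10 mg/kg, given 5 min before 18F tracer (1.1 ± 0.3 mCi, jugular catheter), then 60-min dynamic microPET with CT attenuation correction. Time-activity curves from tumour and contralateral brain VOIs. BPND maps by SRTM2, normal cerebrum as reference tissue. n = 3.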

CCc1cc(CC)n2nc(-c3ccc(OCCF)cc3)c(CC(=O)N(CC)CC)c2n1 [VUIIS1008, 2-(5,7-diethyl-2-(4-(2-fluoroethoxy)phenyl)pyrazolo[1,5-a]pyrimidin-3-yl)-N,N-diethylacetamide]
fold enhancement in binding affinity compared to DPA-714 (TSPO [1]): 36 fold

CCCCc1cc(C)nc2c(CC(=O)N(CC)CC)c(-c3ccc(OCCF)cc3)nn12 [VUIIS1018A]
fold enhancement in binding affinity compared with DPA-714 (TSPO [2]; ratio of IC50 values): ~700 fold | fold enhancement in binding affinity compared with VUIIS1008 (TSPO [2]; ratio of IC50 values): 20 fold | IC50 (TSPO [2]): 0.0162 nM

CCCCc1cc(C)n2nc(-c3ccc(OCCF)cc3)c(CC(=O)N(CC)CC)c2n1 [VUIIS1018B]
fold lower binding affinity than VUIIS1018A (TSPO [2]; ratio of IC50 values): 6000 fold | IC50 (TSPO [2]): 100 nM

CCc1cc(CC)n2nc(-c3ccc(OCC[18F])cc3)c(CC(=O)N(CC)CC)c2n1 [[^18F]VUIIS1008, 2-(5,7-Diethyl-2-(4-(2-[^18?F]fluoroethoxy)phenyl)pyrazolo[1,5-a]pyrimidin-3-yl)-N,N-diethylacetamide]
K1/k2 (TSPO [3]; Brain): 0.855 ± 0.325 | VT (TSPO [3]; Brain): 4.210 ± 1.612 | k3/k4 (BPND) (TSPO [3]; Brain): 4.435 ± 1.387 | k3/k4 (BPND) (TSPO [3]; Brain, listed as [^18 F]VUIIS1008): 4.43 | K1/k2 (TSPO [3]; Tumor): 1.902 ± 0.816 | VT (TSPO [3]; Tumor): 25.224 ± 10.035 | k3/k4 (BPND) (TSPO [3]; Tumor): 12.63 and 12.634 ± 1.406 | VT ratio between tumor and normal brain (TSPO [4]): 6.0

CCCCc1cc(C)nc2c(CC(=O)N(CC)CC)c(-c3ccc(OCC[18F])cc3)nn12 [[^18F]VUIIS1018A, 2-(7-Butyl-2-(4-(2-[^18F]Fluoroethoxy)phenyl)-5-Methylpyrazolo[1,5-a] Pyrimidin-3-yl)-N,N-Diethylacetamide]
accumulation in C6 gliomas (C6 glioma): robust accumulation | accumulation in normal brain (C6 glioma): negligible accumulation | K1/k2 (TSPO [4]; Brain): 0.311 ± 0.036 | VT (TSPO [4]; Brain): 1.214 ± 0.190 | k3/k4 (BPND) (TSPO [4]; Brain): 2.91 and 2.913 ± 0.456 | K1/k2 (TSPO [4]; Tumor): 0.532 ± 0.130 | VT (TSPO [4]; Tumor): 11.036 ± 3.731 | k3/k4 (BPND) (TSPO [4]; Tumor): 23.10 and 23.097 ± 4.757 | VT ratio between tumor and normal brain (TSPO [4]): 9.1 | fold higher k3/k4 in tumor compared with healthy brain (TSPO [4]; from k3/k4 values of Table 1): 8 fold | fold enhancement in binding affinity compared with DPA-714 (TSPO [2]; ratio of IC50 values): approximately 700 fold | fold enhancement in binding affinity compared with DPA-714 (TSPO [2]; ratio of IC50 values, listed as [^18 F]VUIIS1018A): 700 fold | circulating plasma radioactivity compared with the unblocked scenario (TSPO [5]): significantly elevated | effect of blocking dose on accumulation in the normal brain (TSPO [5]): insignificant effect | overall reduction in tumor PET signal (TSPO [5]; mean ± SD, n = 3): 48.3 ± 2.8%
